Measurements from ChEMBL document CHEMBL2169822, “Discovery and optimization of 1,3,4-trisubstituted-pyrazolone derivatives as novel, potent, and nonsteroidal farnesoid X receptor (FXR) selective antagonists” (J Med Chem, 2012).
Calls of active or inactive are those of the source. The rule behind the calls is not given here.

Key:
[1] = target: T1, Progesterone receptor (Homo sapiens) (UniProt P06401); assay: Agonist activity at recombinant PR-LBD expressed in HEK293T cells co-expressing GAL4 DBD at 20 uM by transactivation assay; assay type: functional, cell-based; settings: HEK-293T
T1 sequence (whole entry): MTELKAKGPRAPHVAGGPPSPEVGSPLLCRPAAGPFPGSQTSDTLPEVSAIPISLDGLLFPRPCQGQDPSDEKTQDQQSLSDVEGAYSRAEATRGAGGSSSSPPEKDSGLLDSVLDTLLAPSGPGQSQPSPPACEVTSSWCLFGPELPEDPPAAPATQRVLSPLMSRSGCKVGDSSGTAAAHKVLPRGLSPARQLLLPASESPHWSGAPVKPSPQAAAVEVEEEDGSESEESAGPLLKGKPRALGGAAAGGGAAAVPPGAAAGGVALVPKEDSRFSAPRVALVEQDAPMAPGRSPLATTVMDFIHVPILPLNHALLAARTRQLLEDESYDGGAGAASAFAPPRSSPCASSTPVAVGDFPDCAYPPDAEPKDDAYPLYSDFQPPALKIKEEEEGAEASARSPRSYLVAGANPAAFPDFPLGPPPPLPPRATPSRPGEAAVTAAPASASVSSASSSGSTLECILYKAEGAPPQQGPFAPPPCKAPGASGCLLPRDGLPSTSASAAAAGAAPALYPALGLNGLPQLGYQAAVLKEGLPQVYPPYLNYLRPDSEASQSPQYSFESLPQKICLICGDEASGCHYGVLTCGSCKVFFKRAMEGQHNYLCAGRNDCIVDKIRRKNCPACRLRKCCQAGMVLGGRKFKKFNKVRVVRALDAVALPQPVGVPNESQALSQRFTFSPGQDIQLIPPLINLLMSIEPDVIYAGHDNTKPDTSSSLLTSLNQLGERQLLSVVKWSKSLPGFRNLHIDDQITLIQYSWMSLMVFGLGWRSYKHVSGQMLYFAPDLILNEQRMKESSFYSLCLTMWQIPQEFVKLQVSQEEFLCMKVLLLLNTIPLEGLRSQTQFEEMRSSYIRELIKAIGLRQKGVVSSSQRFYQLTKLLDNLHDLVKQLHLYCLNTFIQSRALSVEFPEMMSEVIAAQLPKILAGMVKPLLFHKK
Summary of the method: (§1)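 One-hybrid assay in HEK293T cells cotransfected with a Gal4 DBD–NR-LBD fusion (RXRα, LXRα, GR, PR, PPARδ or PPARγ) plus UAS-TK-Luc reporter. Compound was 20 μM, given alone or with agonist: 9cRA 0.1 μM (RXRα), TO901317 0.5 μM (LXRα), dexamethasone 50 nM (GR), progesterone 100 nM (PR), GW1516 10 μM (PPARδ), rosiglitazone 10 μM (PPARγ). Luciferase read-out; three independent experiments.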

[2] = target: T2, Glucocorticoid receptor (Homo sapiens) (UniProt P04150); assay: Agonist activity at recombinant glucocorticoid receptor LBD expressed in HEK293T cells co-expressing GAL4 DBD at 20 uM by transactivation assay; assay type: functional, cell-based; settings: HEK-293T; summary of the method: as §1
T2 sequence (whole entry): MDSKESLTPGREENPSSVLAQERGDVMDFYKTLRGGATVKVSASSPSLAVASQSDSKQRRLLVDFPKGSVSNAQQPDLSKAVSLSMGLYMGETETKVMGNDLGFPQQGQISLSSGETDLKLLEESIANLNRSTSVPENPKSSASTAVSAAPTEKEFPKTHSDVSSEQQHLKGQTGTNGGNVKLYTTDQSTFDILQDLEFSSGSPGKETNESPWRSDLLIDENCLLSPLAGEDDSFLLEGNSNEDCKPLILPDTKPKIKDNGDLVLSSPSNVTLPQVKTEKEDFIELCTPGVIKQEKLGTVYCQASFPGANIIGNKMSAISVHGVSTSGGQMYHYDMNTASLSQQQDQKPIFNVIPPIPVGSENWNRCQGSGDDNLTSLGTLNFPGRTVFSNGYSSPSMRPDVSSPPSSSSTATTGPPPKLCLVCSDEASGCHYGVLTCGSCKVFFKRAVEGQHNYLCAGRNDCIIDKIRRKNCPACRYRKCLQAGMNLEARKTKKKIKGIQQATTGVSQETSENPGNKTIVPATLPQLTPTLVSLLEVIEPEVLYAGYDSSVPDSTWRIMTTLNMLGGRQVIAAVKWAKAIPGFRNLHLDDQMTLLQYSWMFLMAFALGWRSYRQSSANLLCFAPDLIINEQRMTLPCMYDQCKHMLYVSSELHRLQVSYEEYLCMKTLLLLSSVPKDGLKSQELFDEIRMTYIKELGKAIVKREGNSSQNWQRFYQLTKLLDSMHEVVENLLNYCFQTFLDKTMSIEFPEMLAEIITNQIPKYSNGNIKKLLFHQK

HEK-293T = assay: Antagonist activity at FXRalpha/RXRalpha expressed in HEK293T cells co-expressing GAL4 DBD assessed as inhibition of CDCA-induced transactivation at 40 uM after 18 hrs by luciferase reporter gene assay; assay type: functional, cell-based; settings: Homo sapiens
Summary of the method: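 FXR transactivation in HEK293T cells transiently transfected with pcDNA3.1-FXRα, pcDNA3.1-RXRα, pGL3-FXRE-Luc and pRL-SV40 Renilla vector. Medium was replaced 6 h after transfection with medium holding compound at varied concentrations, with or without 20 μM CDCA, for 18 h. Read-out was dual-luciferase. Three independent experiments.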

[3] = Agonist activity at GST tagged human recombinant FXRalphaLBD expressed in Escherichia coli BL21 cells assessed as SRC-1 co-activator association at 40 uM after 30 mins by HTRF assay; assay type: functional
Summary of the method: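 HTRF coactivator recruitment: 10 nM GST-human FXRαLBD (residues 238–473, E. coli BL21(DE3)), 0.83 nM anti-GST-Eu cryptate, 100 nM biotin-SRC1 peptide, 41.75 nM SA/XL665. Buffer was 50 mM Hepes pH 7.0, 125 mM KF, 0.125% CHAPS, 0.05% dry milk. Compound alone or with CDCA, 30 min at room temperature. Signal was 1000×(668/620 nm). Primary screen at 40 μM; IC50 as mean ± SE, three experiments.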

Homo sapiens = species on record: Homo sapiens; assay: Ratio of Z-guggulsterone IC50 to compound IC50 for GST-tagged human recombinant FXRalphaLBD
Mus musculus [4] = assay: Reduction of hepatic triglyceride level in cholesterol-fed C57BL/6 mouse administered orally after 10 days; assay type: functional, organism-based
Summary of the method: (§2)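 Male C57BL/6 mice, 8–12 weeks old, were randomized into five groups of nine. Control mice had ground chow; the other groups had chow with 2% cholesterol. Compound (50 or 100 mg/kg) or reference (100 mg/kg) was suspended in 0.5% CMC-Na and given by oral gavage; control and vehicle mice got 0.5% CMC-Na. Serum and hepatic triglyceride and total cholesterol were measured.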

Mus musculus [5] = assay: Reduction of hepatic triglyceride level in cholesterol-fed C57BL/6 mouse at 50 mg/kg, po after 10 days; assay type: functional; set-up: scale not given: the % may be the effect or the level left; summary of the method: as §2
[6] = target: T1, Progesterone receptor (Homo sapiens); assay: Antagonist activity at recombinant PR LBD expressed in HEK293T cells co-expressing GAL4 DBD assessed as inhibition of progesterone-induced transactivation at 20 uM by luciferase reporter gene assay; assay type: functional, cell-based; settings: HEK-293T; summary of the method: as §1

- Activity [1]: inactive
- Activity [2]: inactive
- Ratio IC50 (Homo sapiens): 10
- inhibition [6]: inactive
Structure (SMILES): COc1cc(/C=C2\C(=O)N(c3cccc([N+](=O)[O-])c3)N=C2c2ccccc2)ccc1O
- inhibition (HEK-293T): Active
- Activity [3]: <5%
- Activity (Mus musculus [4]): Dose-dependent effect
- Activity (Mus musculus [5]): 43.5%
